These results are taken from ChEMBL document CHEMBL3526048, “In vitro metabolism of rivoglitazone, a novel peroxisome proliferator-activated receptor γ agonist, in rat, monkey, and human liver microsomes and freshly isolated hepatocytes” (Drug Metab Dispos, 2011).

In data set [1] the target is T1, UDP-glucuronosyltransferase 1A3 (Homo sapiens, UniProt P35503).
T1 sequence (P35503 whole entry): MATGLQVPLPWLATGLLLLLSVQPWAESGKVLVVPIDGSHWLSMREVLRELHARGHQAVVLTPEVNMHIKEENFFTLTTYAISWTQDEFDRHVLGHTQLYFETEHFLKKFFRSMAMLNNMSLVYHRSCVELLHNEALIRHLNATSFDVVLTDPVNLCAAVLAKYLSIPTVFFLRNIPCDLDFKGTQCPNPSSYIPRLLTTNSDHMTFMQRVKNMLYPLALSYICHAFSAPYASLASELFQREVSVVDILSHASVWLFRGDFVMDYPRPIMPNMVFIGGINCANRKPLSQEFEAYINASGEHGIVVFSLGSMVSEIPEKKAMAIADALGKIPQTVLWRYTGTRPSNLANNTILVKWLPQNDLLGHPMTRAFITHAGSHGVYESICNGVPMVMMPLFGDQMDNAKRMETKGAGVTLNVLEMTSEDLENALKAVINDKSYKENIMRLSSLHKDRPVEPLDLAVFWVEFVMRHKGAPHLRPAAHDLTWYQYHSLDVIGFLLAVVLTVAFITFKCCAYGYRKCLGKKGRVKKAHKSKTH
Put plainly: Activity of human UGT1A3 expressed in microsomes isolated from baculovirus infected insect cell assessed as enzyme-mediated compound formation treated with [14C]-rivoglitazone at 20 uM after 4 hrs by radio-HPLC/LC-MS/MS analysis in presence of UDPGA, UDPGA/SAM.

Data set [2] can be described thus: Drug metabolism in rat hepatocytes assessed as formation of 3-(4-((6-methoxy-1-methyl-1H-benzo[d]imidazol-2-yl)methoxy)phenyl)-2-(methylsulfonyl)propanamide at 30 uM after 3 hrs by radio-HPLC/LC-MS/MS analysis in presence of NADPH-generating system/SAM. Format: ADME, cell-based, Hepatocyte.
Data set [3] deals with Liver microsome. In words: Drug metabolism in human liver microsomes assessed as formation of 3-(4-((6-methoxy-1-methyl-1H-benzo[d]imidazol-2-yl)methoxy)phenyl)-2-(methylthio)propanoic acid at 20 uM after 2 to 4 hrs by radio-HPLC/LC-MS/MS analysis in presence of NADPH-generating system/SAM and UDPGA/SAM. The format is ADME. For orientation: Liver microsomes are vesicles of endoplasmic reticulum, rich in cytochrome P450 enzymes.

The nature of data set [4]: Drug metabolism in rat hepatocytes assessed as formation of 5-(4-((6-hydroxy-1-methyl-1H-benzo[d]imidazol-2-yl)methoxy)benzyl)thiazolidine-2,4-dione at 30 uM after 3 hrs by radio-HPLC/LC-MS/MS analysis in presence of NADPH-generating system and NADPH-generating system/SAM. The format is ADME, cell-based, Hepatocyte.
Data set [5] deals with T2, Cytochrome P450 2C9 (Homo sapiens, UniProt P11712). In words: Activity of human CYP2C9 expressed in microsomes isolated from baculovirus infected insect cell assessed as enzyme-mediated 2-mercapto-3-(4-((6-methoxy-1-methyl-1H-benzo[d]imidazol-2-yl)methoxy)phenyl)propanamide formation at 20 uM after 2 hrs by radio-HPLC/LC-MS/MS analysis in presence of NADPH-generating system and NADPH-generating system/SAM. Format: ADME.
T2 sequence (P11712 whole entry): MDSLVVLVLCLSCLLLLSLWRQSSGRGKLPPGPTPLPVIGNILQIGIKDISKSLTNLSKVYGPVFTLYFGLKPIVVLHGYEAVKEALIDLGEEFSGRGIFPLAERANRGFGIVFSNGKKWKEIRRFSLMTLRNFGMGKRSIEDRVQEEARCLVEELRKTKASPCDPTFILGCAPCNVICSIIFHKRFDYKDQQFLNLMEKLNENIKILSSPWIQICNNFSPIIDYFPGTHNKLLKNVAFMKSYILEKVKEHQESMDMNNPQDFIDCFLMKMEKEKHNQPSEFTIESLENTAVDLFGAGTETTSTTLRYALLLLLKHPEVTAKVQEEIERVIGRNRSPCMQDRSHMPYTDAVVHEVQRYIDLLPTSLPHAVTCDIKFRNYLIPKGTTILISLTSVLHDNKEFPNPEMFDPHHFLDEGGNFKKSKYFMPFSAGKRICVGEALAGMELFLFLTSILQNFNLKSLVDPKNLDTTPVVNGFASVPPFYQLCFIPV

In data set [6] the target is T3, Cytochrome P450 2C19 (Homo sapiens, UniProt P33261). Put plainly: Activity of human CYP2C19 expressed in microsomes isolated from baculovirus infected insect cell assessed as enzyme-mediated 2-mercapto-3-(4-((6-methoxy-1-methyl-1H-benzo[d]imidazol-2-yl)methoxy)phenyl)propanamide formation at 20 uM after 2 hrs by radio-HPLC/LC-MS/MS analysis in presence of NADPH-generating system and NADPH-generating system/SAM. The format is ADME. In a few lines:
(§1)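 Baculovirus/insect-cell microsomes expressing single human CYPs, 1 mg/ml protein, with 50 mM potassium phosphate (pH 7.4) or 100 mM Tris-HCl (pH 7.5). NADPH-generating system: 2 mM NADP⁺, 20 mM glucose 6-phosphate, 2 units/ml G6PDH, 10 mM MgCl₂. [¹⁴C]rivoglitazone at 20 μM, 2 h at 37°C with shaking. Control used insect-cell control supersomes. Stopped with acetonitrile; supernatant concentrated under nitrogen; metabolites analysed by radio-HPLC, LC-MS and LC-MS/MS.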

A further data set concerns the target T4, Cytochrome P450 2C8 (Homo sapiens, UniProt P10632).
T4 sequence (P10632 whole entry): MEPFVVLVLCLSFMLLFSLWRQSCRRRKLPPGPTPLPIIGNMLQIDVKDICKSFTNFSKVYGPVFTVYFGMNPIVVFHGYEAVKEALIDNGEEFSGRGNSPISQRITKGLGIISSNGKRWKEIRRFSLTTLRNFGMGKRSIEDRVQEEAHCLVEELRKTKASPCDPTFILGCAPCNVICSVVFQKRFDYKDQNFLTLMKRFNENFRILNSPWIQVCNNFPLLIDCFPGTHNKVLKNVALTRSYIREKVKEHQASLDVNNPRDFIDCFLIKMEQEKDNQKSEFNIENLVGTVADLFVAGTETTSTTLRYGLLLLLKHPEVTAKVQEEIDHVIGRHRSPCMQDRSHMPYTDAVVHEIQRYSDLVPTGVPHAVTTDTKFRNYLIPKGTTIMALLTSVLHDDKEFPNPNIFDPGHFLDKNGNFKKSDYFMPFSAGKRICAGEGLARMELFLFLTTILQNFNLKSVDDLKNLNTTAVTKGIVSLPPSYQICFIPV
Put plainly: Activity of human CYP2C8 expressed in microsomes isolated from baculovirus infected insect cell assessed as enzyme-mediated 2-((4-((2,4-dioxothiazolidin-5-yl)methyl)phenoxy)methyl)-1-methyl-1H-benzo[d]imidazol-6-yl hydrogen sulfate formation at 20 uM after 2 hrs by radio-HPLC/LC-MS/MS analysis. Format: ADME. In a few lines:
as §1

Data set [7] addresses T3, Cytochrome P450 2C19. Put plainly: Activity of human CYP2C19 expressed in microsomes isolated from baculovirus infected insect cell assessed as enzyme-mediated 2-((4-((2,4-dioxothiazolidin-5-yl)methyl)phenoxy)methyl)-1-methyl-1H-benzo[d]imidazol-6-yl hydrogen sulfate formation at 20 uM after 2 hrs by radio-HPLC/LC-MS/MS analysis. The format is ADME. A digest of the protocol: as §1

Data set [8] relates to Liver microsome. Put plainly: Drug metabolism in Sprague-Dawley rat liver microsomes assessed as formation of 3-(4-((6-methoxy-1-methyl-1H-benzo[d]imidazol-2-yl)methoxy)phenyl)-2-(methylsulfonyl)propanamide at 20 uM after 2 hrs by radio-HPLC/LC-MS/MS analysis in presence of NADPH-generating system/SAM. The format is ADME.
Data set [9] in a line: Drug metabolism in cynomolgus monkey liver microsomes assessed as formation of 5-(4-((6-hydroxy-1-methyl-1H-benzo[d]imidazol-2-yl)methoxy)benzyl)thiazolidine-2,4-dione at 20 uM after 2 hrs by radio-HPLC/LC-MS/MS analysis in presence of NADPH-generating system and NADPH-generating system/SAM. The format is ADME, Macaca fascicularis.
A short description of data set [10]: Drug metabolism in cynomolgus monkey liver microsomes assessed as formation of 5-(4-((6-methoxy-1H-benzo[d]imidazol-2-yl)methoxy)benzyl)thiazolidine-2,4-dione at 20 uM after 2 hrs by radio-HPLC/LC-MS/MS analysis in presence of NADPH-generating system and NADPH-generating system/SAM. The format is ADME, Macaca fascicularis.
Data set [11] has as its target T2, Cytochrome P450 2C9. In words: Activity of human CYP2C9 expressed in microsomes isolated from baculovirus infected insect cell assessed as enzyme-mediated 2-hydroxy-3-(4-((6-methoxy-1-methyl-1H-benzo[d]imidazol-2-yl)methoxy)phenyl)propanamide formation at 20 uM after 2 hrs by radio-HPLC/LC-MS/MS analysis in presence of NADPH-generating system and NADPH-generating system/SAM. Format: ADME.

T3 sequence (P33261 whole entry): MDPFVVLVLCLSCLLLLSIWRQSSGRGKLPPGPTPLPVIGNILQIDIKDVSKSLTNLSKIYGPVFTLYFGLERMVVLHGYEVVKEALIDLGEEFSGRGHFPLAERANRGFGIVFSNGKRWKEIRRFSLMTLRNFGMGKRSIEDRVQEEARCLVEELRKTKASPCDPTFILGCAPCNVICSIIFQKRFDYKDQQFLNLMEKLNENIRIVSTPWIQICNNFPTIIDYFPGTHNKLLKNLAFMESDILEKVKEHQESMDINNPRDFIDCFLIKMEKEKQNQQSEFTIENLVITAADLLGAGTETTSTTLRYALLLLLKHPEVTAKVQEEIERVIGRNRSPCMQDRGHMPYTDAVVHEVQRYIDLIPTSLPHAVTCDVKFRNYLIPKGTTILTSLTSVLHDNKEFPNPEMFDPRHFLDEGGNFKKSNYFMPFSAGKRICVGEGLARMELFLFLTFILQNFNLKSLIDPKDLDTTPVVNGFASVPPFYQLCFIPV

Regarding `COc1ccc2nc(COc3ccc(CC(S)C(=O)O)cc3)n(C)c2c1` (configuration not stated), in data set [1], the Drug metabolism result is “metabolite_detected”.
`COc1ccc2nc(COc3ccc(C[14CH]4SC(=O)NC4=O)cc3)n(C)c2c1.Cl` (racemic): the Drug metabolism entry in data set [2] is given as “metabolite_detected”; in the data set on Liver microsome [3], “metabolite_detected”; in [4] it was “metabolite_detected”; on Cytochrome P450 2C9 [5] it was “metabolite_detected”; on Cytochrome P450 2C19 [6] it was “metabolite_detected”; on Cytochrome P450 2C8 it was “metabolite_not_detected”. The Drug metabolism entry at Cytochrome P450 2C19 [7] was “metabolite_not_detected”; in the data set with Liver microsome [8] it was “metabolite_detected”; in data set [9], “metabolite_detected”; in data set [10], “metabolite_detected”; at Cytochrome P450 2C9 [11] it was “metabolite_detected”.
